Compound activity as filed in PubChem BioAssay.
OXTR potentiator: human OXTR potentiators, primary screen, fluorescence, CHO-OTR cells, Fluo-8 calcium. AID 2445, 2010. Oxytocin receptor (Homo sapiens), P30559. activation, % at 3 µM. hit rate 0.061% among 320,000. Fluo-8 calcium fluorescence, potentiator mode; 0% = oxytocin EC15, 100% = EC100;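 active = activation above that plate's cutoff, the mean activation of tested compounds plus 3 SD, cut at about 6.6% in these data, passing the limit was not always enough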
Target sequence (P30559 whole entry, looked up): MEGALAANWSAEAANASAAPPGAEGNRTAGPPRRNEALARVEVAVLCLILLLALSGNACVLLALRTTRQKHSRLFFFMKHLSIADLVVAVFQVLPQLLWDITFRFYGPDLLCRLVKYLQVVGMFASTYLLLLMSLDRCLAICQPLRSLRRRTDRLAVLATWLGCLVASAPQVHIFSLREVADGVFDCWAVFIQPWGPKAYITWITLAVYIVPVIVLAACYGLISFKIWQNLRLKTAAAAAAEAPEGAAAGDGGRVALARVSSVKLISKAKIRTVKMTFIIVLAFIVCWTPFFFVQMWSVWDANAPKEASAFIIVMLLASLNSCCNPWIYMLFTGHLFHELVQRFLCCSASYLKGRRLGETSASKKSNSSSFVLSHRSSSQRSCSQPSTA
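Assay system: CHO cell line stably expressing human OTR. Reagent: EC15 oxytocin agonist. Dosing: single dose, 3.0 µM nominal final compound concentration. Timing: compound 6 min at room temperature before oxytocin, 100 s read. Signal: kinetic Fluo-8 calcium fluorescence. Controls: oxytocin EC15 low and EC100 high.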
TAAR1 ag: human TAAR1 agonists, primary screen, Fluo-8 calcium fluorescence, CHO RD-HGA16 cells; vehicle wells 0%, saturating PEA agonist 100%; activation, % at 3 µM; hit rate 0.99% among 360,000;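 active = activation above the mean activation of all test compounds in the run plus 3 SD, cut at about 38% in these data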
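Test system: RD-HGA16 (CHO) cells co-expressing Gα16 and hTAAR1 / Benchmarks: DMSO vehicle as 0%, PEA at EC100 as 100% / Repeats: no replicates (n 1) / Measure: % activation from peak over basal fluorescence ratio, DMSO-to-PEA scaled / Timing: 17-24 h plating, Fluo-8 75 min 37 °C, 30 min RT / Technique: kinetic Fluo-8 calcium fluorescence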
V1R ag counter: agonists of human V1a receptor, primary screen, counter-screen for OXTR agonist project, fluorescence, CHO-V1R cells; Vasopressin V1a receptor (Homo sapiens), P37288; Fluo-8 calcium fluorescence, agonist mode; 0% DMSO, 100% 3 nM vasopressin; AID 2797, 2010; hit rate 0.25% among 320,000; activation, % at 3 µM;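 active = activation above the mean activation of all tested compounds plus 3 SD, per screening run, cut at about 20% in these data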;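 also: signal is peak over basal fluorescence ratio across a 100 second FLIPR read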
TAAR1 antagonist: human TAAR1 antagonists, primary screen, Fluo-8 calcium fluorescence, CHO RD-HGA16 cells; Trace amine-associated receptor 1 (Homo sapiens), Q96RJ0; inhibition, % at 3 µM; AID 624466, 2012; antagonist; hit rate 1.5% among 360,000;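 active = inhibition above a per-plate cutoff, the mean inhibition of test compounds on that plate plus 3 SD, cut at about 49% in these data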
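Assay system: RD-HGA16 CHO cells with stable hTAAR1 and Gα16 / Reagent: EC80 β-phenethylamine stimulus / Doses: 3 µM, single point / Timing: dye loading 75 min at 37 °C, then 30 min room temperature / Measured by: Fluo-8 intracellular calcium dye fluorescence, real-time kinetic reads / Controls: vehicle wells and EC80 agonist wells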
OXTR ag: human OXTR agonists, primary screen, fluorescence, CHO-OTR cells, Fluo-8 calcium; Oxytocin receptor (Homo sapiens), P30559; Fluo-8 calcium fluorescence; normalized: DMSO 0%, oxytocin 100%; activation, % at 3 µM; hit rate 0.32% among 320,000; AID 2435, 2010;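 active = activation above the mean of all tested compounds plus 3 SD, cutoff set per screening run, cut at about 20% in these data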;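 also: peak over basal fluorescence ratio from a 100 s FLIPR kinetic read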
nonsel antag count: nonselective antagonists in TAAR1 counter-screen cells, counter-screen for hTAAR1 antagonist project, cell-based, fluorescence, calcium | shares compounds with TAAR1 antagonist | counterscreen cell line, antagonist mode | inhibition, % at 3 µM | hit rate 77% among 2,400 | AID 651780, 2012; in the data active = inhibition above about 22%;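 also: CHO-Ga16 host cells stimulated with ATP at an EC80 level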
TAAR1 antag conf: human TAAR1 antagonists, retest of hits, confirmation, cell-based, fluorescence | shares compounds with TAAR1 antagonist | TAAR1-expressing cells, fluorescence antagonist read-out | inhibition, % at 3 µM | hit rate 40% among 2,400; in the data active = inhibition above about 49%;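 also: CHO-Ga16 host cells challenged with agonist PEA near its EC80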
Ga16 nonsel ag: calcium activation in Ga16-expressing cells, counter-screen for TAAR1 antagonist project, cell-based, fluorescence; agonist counterscreen; hit rate 18% among 2,400; shares compounds with TAAR1 antagonist; activation, % at 3 µM; in the data active = activation above about 12%
TAAR1 ag count: TAAR1 activation by candidate antagonists – cell-based, fluorescence, counter-screen for TAAR1 antagonist project; activation, % at 3 µM; shares compounds with TAAR1 antagonist; AID 651955, 2012; hTAAR1 cell line, agonist mode; hit rate 2% among 2,400; in the data active = activation above about 37%;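 also: CHO cells stably expressing TAAR1 with calcium dye readout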
Of the large screens only hits and unclear results are named; the others gave an inactive call (follow-up assays come after a bar, where shown). An excerpt weighted towards active compounds, which were near 2.3% of everything screened.

O=C(Nc1nccs1)c1ccc2sc([C@H]3C[C@H](O)[C@@H](CO)O3)nc2c1	none (no result: OXTR potentiator, V1R ag counter, OXTR ag)
CC1(C)COCN1C(=O)c1ccc(Cl)c(Cl)c1	none
COc1ccc(CCNC2=C(Cl)C(=O)N(CCc3ccc(OC)c(OC)c3)C2=O)cc1OC	TAAR1 antagonist 74.4 | nonsel antag count 44.2 | TAAR1 antag conf 59.6 | Ga16 nonsel ag inactive | TAAR1 ag count inactive
O=C(COc1ccc2c(-c3ccccc3)cc(=O)oc2c1)NCc1cccs1	none
Clc1cccc(CNc2ccn3nc(-c4ccc(OCCN5CCOCC5)cc4)cc3n2)c1	TAAR1 antagonist 69 (no result: OXTR potentiator, V1R ag counter, OXTR ag) | nonsel antag count 44 | TAAR1 antag conf 71 | Ga16 nonsel ag 23 | TAAR1 ag count inactive
Cc1cccc(OCC(=O)Nc2cccc(C(=O)NCC(C)C)c2)c1	TAAR1 antagonist 70 | nonsel antag count inactive | TAAR1 antag conf inactive | Ga16 nonsel ag inactive | TAAR1 ag count inactive
CC1Nc2ncnc(N3CCN(c4ccccc4)CC3)c2N(Cc2ccc(Br)cc2)C1=O (stereo not given)	TAAR1 antagonist 57 | nonsel antag count inactive | TAAR1 antag conf inactive | Ga16 nonsel ag inactive | TAAR1 ag count inactive
COc1cc2c(cc1OC)-c1nnc(-c3cccs3)n1C(C)(C)C2	TAAR1 antagonist 50 | nonsel antag count inactive | TAAR1 antag conf inactive | Ga16 nonsel ag inactive | TAAR1 ag count inactive
CC(C)(C)OC(=O)CNC(=O)c1nc[nH]c1C(=O)NCc1ccc(CNC(=O)OC(C)(C)C)cc1	TAAR1 antagonist 70 | nonsel antag count 41 | TAAR1 antag conf 54 | Ga16 nonsel ag 16 | TAAR1 ag count inactive
CCOC(=O)C1=C(COC(=O)Cc2ccc(Br)cc2)NC(=O)NC1C (stereo not given)	TAAR1 antagonist 69 | nonsel antag count 25 | TAAR1 antag conf inactive | Ga16 nonsel ag inactive | TAAR1 ag count inactive
O=C(Nc1cccc(-c2cnc3ccccc3n2)c1)c1ccco1	TAAR1 antagonist 54 | nonsel antag count inactive | TAAR1 antag conf inactive | Ga16 nonsel ag inactive | TAAR1 ag count inactive
CS(=O)(=O)N1CCN(c2ccc(NC(=O)COc3ccccc3[N+](=O)[O-])cc2)CC1	TAAR1 antagonist 63 | nonsel antag count 28 | TAAR1 antag conf inactive | Ga16 nonsel ag 12 | TAAR1 ag count inactive
CCOC(=O)c1c(S(=O)(=O)NCC2CCN(CCc3cccs3)CC2)c(C)n(C)c1C	none
O=C(/C=C/c1ccc([N+](=O)[O-])cc1)/C=C/c1ccco1	none
CC(C)(C)OC(=O)N1CCN(C(=O)c2[nH]cnc2C(=O)N[C@@H](Cc2ccccc2)C(=O)OCc2ccccc2)CC1	TAAR1 antagonist 69 | nonsel antag count 23 | TAAR1 antag conf inactive | Ga16 nonsel ag inactive | TAAR1 ag count inactive
C[C@H](O)[C@@H]1C(=O)N2CCc3c([nH]c4c(-c5ccccc5)cccc34)[C@@H]2C[C@@H]1N(C)C(=O)Nc1ccccc1	TAAR1 antagonist 54 (no result: OXTR potentiator, V1R ag counter, OXTR ag) | nonsel antag count 31 | TAAR1 antag conf inactive | Ga16 nonsel ag inactive | TAAR1 ag count inactive
CCn1c(N2CCN(S(=O)(=O)c3ccc(F)cc3)CC2)nc2ccccc21	none
